A selection: hits, their analogues and other compounds. The true share with any hit is near 1.5%.
CCR6 antag = CCR6 receptor antagonists, primary screen, cell-based, CHO-K1, luminescence, beta-arrestin, uHTS; C-C chemokine receptor type 6 (Homo sapiens), P51684; CHO-K1 CCR6 PathHunter beta-arrestin, CCL20-stimulated; inhibition, % at 20 µM; 340,000 compounds, 0.49% hits;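 active means compounds whose inhibition of the agonist-driven luminescence signal at 20 µM reaches about 50%, limit read from the data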;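 further: cells stimulated with CCL20 at 14 nM final; plate controls were DMSO with CCL20 for no effect and DMSO without agonist for full effect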
APJ ag = agonists of human apelin receptor APJ, primary screen, CHO-K1 cells, PathHunter beta-arrestin, luminescence. 330,000 compounds, 0.11% hits. activation, % at 20 µM. P35414. 0% DMSO wells, 100% apelin;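 active means activation more than six SD over the plate average, tested at 20 µM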;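 further: 0% = DMSO alone and 100% = apelin-13 at 10 nM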
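Test system – PathHunter CHO-K1 APJ (AGTRL-1) beta-arrestin reporter cells · Input – 1000 cells/well · Compound – single test compound dose, 20 µM final, 1% DMSO · Times – compound stimulation 90 min at 25 °C, detection 60 min · Technique – beta-gal luminescence · Read-out basis – APJ–arrestin association signal · Control set – negative DMSO alone, positive Apelin-13 at 10 nM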
APJ antagonist = antagonists of human apelin receptor APJ, primary screen, CHO-K1 cells, beta-arrestin complementation, luminescence. P35414. inhibition, % at 20 µM. 330,000 compounds, 0.32% hits;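 active means inhibition above about 40% at 20 µM, limit read from the data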;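 further: cells challenged with 10 nM apelin-13 agonist together with compound; plate controls were apelin-13 plus DMSO wells for no effect and DMSO wells lacking apelin-13 for full effect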
CXCR6 inh = CXCR6 receptor inhibitors, primary screen, cell-based, beta-arrestin, luminescence, CHO-K1 PathHunter, 1536-well; 360,000 compounds, 0.36% hits; AID 602244, 2012; inhibition, % at 20 µM; in the data active means inhibition above about 34%, passing the limit was not always enough;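 further: antagonist mode with CXCL16 agonist at 10 nM final; 0% = 10 nM CXCL16 with DMSO and 100% = unstimulated wells without agonist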
hiPSC survival = enhancers of single-cell hiPSC survival, primary screen, ATPlite luminescence. survival enhancement, % at 20 µM. 100% = ROCK inhibitor wells, 0% = DMSO. 360,000 compounds, 0.044% hits; in the data active means survival enhancement above about 18%;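 further: cells exposed to compounds for 16 hours before the ATP read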
EBI2 antag = EBI2 receptor antagonists, beta-arrestin recruitment, primary screen, cell-based, luminescence, 7a,25-OHC stimulation, uHTS. G-protein coupled receptor 183 (Homo sapiens), P32249. 7a,25-OHC stimulated. inhibition, % at 5 µM. 360,000 compounds, 0.81% hits; in the data active means inhibition above about 38%;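 further: enzyme fragment complementation signal reports receptor beta-arrestin coupling in cells; 0% = agonist plus DMSO wells and 100% = wells without agonist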
Target sequence (P32249 whole entry, looked up, the tested form may be a part): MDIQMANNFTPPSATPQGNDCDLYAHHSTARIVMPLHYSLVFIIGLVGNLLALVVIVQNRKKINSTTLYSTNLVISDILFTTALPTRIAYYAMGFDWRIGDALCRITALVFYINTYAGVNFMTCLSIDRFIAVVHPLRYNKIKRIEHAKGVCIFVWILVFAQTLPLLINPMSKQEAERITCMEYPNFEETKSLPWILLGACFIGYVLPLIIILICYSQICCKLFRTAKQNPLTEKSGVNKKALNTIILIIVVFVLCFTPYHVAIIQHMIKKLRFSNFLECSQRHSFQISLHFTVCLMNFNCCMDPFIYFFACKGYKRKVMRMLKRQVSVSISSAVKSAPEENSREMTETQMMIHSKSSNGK
* marks the source's active call; other numbers are inactive results; / = not tested or not shown.

SMILES	CCR6 antag	APJ ag	APJ antagonist	CXCR6 inh	hiPSC survival	EBI2 antag
CCN(c1ccccc1)S(=O)(=O)c1cccc(C(=O)NCCOc2ccccc2OC)c1	6	7	-29	-7	0	8
CCCCn1nnnc1SCC(=O)NC1CCCCC1	12	0	-1	0	0	0
COc1cccc(C(=O)Nc2ccc3ccccc3c2)c1	3	2	7	-6	-1	13
CCCSc1nc(N2CCOCC2)c2c(c1C#N)CC(C)(C)SC2	26	-1	10	0	23*	29
O=C1/C(=C\c2ccc(O)cc2)SC(=S)N1c1cccnc1	64*	-11	57*	49*	-1	15
CC(=O)n1cc(Nc2ccc([N+](=O)[O-])cc2)c2ccccc21	36	-6	42*	15	2	11
Cc1c(N/N=C(\C#N)C(=O)c2ccc(Cl)cc2)c(=O)n(-c2ccccc2)n1C	81*	/	/	77*	0	14
CCc1ccc(S(=O)(=O)/N=C2\C=C(Nc3ccc(O)cc3)C(=O)c3ccccc32)cc1	57*	-7	25	41*	0	9
CCN(CC)c1ccc(C(=O)NNC(=O)CN2C(=O)NC(C)(c3ccccc3)C2=O)cc1 (stereo not drawn)	0	-4	11	-7	0	7
O=C(Sc1cccc2cccnc12)c1ccc(F)cc1	/	-8	44*	/	/	/
N#Cc1cc(-c2ccccc2)nc(NN)n1	35	-7	15	18	0	9
NNC(=O)c1ccc(N2CCc3ccccc32)c([N+](=O)[O-])c1	15	-1	-15	0	0	-6
Cc1cc(C)c(C#N)c(SCC(O)CS(=O)(=O)Cc2ccccc2)n1 (stereo not drawn)	-6	0	2	-4	1	5
S=C(NNc1ccc2ccccc2c1)NC1CCCCC1	54*	-8	40	21	-3	45*
COc1ccccc1C(=O)N/C(=C\c1cn(S(=O)(=O)N(C)C)c2ccccc12)C(=O)N1CCN(C)CC1	/	/	/	3	3	3
C=C(C)C(=O)Oc1ccc(N=Nc2ccc(C)cc2)ccc1=O	92*	/	/	65*	-2	-6
Cc1ccc(C)c(NC(=S)N2CCN(c3cccc(C(F)(F)F)c3)CC2)c1	-18	2	2	0	1	4
COc1ccc(C(=O)Nc2cccc(C)n2)cc1S(=O)(=O)N1CCCc2ccccc21	22	/	/	16	0	7
CCN1/C(=C2/SC(=S)NC2=O)Sc2ccccc21	4	-6	10	2	-2	0
O=S(=O)(Nc1cc(Sc2cccc3cccnc23)c(O)c2ccccc12)c1ccc(F)cc1	65*	/	/	/	/	/
CC(C)NC(=O)c1ccc2sc([C@@H]3O[C@H](CO)[C@H](O)[C@H](O)[C@H]3O)nc2c1	/	/	/	-2	2	5
O=C(Cn1nc(C(F)F)cc1C(F)F)NNC(=S)Nc1ccc([N+](=O)[O-])cc1	48	-8	49*	24	1	9
O=S1(=O)CC(N2CCN(CC3CC3)CC2)CN1CCc1ccccc1 (stereo not drawn)	/	/	/	4	2	10
O=C1C=C(c2cccc3c2sc2ccccc23)C[C@@H](c2ccc(F)cc2)C1	9	-4	-3	-5	-1	67*
Cc1ccc(CCN2CC(C(=O)NCCCN3CCCCCC3)CC2=O)cc1 (stereo not drawn)	2	-8	-16	-8	22*	-4
CN(CC(=O)OCC(=O)NC1CCCC1)S(=O)(=O)c1ccc(Cl)cc1	-3	3	-22	3	6	-6
CC1CCCN(C2=NC(=O)/C(=C/c3cn(-c4ccccc4)nc3-c3cccc(S(=O)(=O)N(C)C)c3)S2)C1 (stereo not drawn)	-7	-1	7	17	0	68*
O=C(/C=C/c1ccccc1Cl)NCCc1ccccc1	17	-2	-3	-6	7	33

Source: PubChem BioAssay (Sanford-Burnham Center for Chemical Genomics)
